Data: ChEMBL document CHEMBL5532695, “4-Trifluoromethyl bithiazoles as broad-spectrum antimicrobial agents for virus-related bacterial infections or co-infections” (RSC Med Chem, 2024)

system: Zika virus; assay: not given; settings: vero e6

Row | Compound | IC50
1 | COC(=O)c1cc(Nc2nc(-c3sc(NC(=O)c4ccccc4)nc3C(F)(F)F)cs2)cc(C(F)(F)F)c1 | Not Active

target: Phosphatidylinositol 4-kinase beta (Homo sapiens, UniProt Q9UBF8); assay: Inhibition of recombinant full length his tagged PI4KB (unknown origin) incubated for 10 mins in presence of ATP by ADP-glo kinase assay; settings: not given
Sequence (Q9UBF8 whole entry): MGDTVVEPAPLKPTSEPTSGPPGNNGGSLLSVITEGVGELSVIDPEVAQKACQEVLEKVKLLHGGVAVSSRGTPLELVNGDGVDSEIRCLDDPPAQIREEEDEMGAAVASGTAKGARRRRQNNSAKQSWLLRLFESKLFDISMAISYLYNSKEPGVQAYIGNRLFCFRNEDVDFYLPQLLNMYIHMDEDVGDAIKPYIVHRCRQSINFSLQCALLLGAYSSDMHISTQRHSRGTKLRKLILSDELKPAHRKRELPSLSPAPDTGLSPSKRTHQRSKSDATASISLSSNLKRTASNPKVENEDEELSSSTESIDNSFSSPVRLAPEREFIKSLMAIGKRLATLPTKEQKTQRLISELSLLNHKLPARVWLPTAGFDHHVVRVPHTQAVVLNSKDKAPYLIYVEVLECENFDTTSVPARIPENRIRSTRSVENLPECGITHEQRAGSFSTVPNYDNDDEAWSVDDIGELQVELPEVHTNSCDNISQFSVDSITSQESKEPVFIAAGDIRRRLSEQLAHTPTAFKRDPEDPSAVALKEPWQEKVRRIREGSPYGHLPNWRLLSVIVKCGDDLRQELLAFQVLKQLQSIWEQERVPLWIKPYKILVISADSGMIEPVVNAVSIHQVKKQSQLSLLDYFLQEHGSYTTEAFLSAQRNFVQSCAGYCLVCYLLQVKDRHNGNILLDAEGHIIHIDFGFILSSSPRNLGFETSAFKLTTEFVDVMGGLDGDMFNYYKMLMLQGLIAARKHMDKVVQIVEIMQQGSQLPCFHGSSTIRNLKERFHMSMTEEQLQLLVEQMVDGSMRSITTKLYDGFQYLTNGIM

Row | Compound | IC50
2 | COC(=O)c1cc(Nc2nc(-c3sc(NC(=O)c4ccccc4)nc3C(F)(F)F)cs2)cc(C(F)(F)F)c1 | Not Active

system: Bacillus subtilis; assay: Antibacterial activity against Bacillus subtilis ATCC 6633 assessed as reduction in microbial growth measured after 18 hrs by CLSI based broth microdilution method; format: functional; settings: not given
Method in brief: (§1)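 MIC by CLSI broth microdilution in Mueller–Hinton medium, triplicate. Inoculum 5 × 10^4 CFU per well. Compounds taken up in DMSO (50 mg mL−1 stock) and diluted in medium. Read after 18 h at 35 ± 2 °C.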

Row | Compound | MIC [µg/mL]
3 | COC(=O)c1cc(Nc2nc(-c3sc(NC(=O)c4ccccc4)nc3C(F)(F)F)cs2)cc(C(F)(F)F)c1 | > 32

system: Enterococcus faecalis; assay: Antibacterial activity against Enterococcus faecalis ATCC 29212 assessed as reduction in microbial growth measured after 18 hrs by CLSI based broth microdilution method; format: functional; settings: not given
Method in brief: as §1

Row | Compound | MIC [µg/mL]
4 | COC(=O)c1cc(Nc2nc(-c3sc(NC(=O)c4ccccc4)nc3C(F)(F)F)cs2)cc(C(F)(F)F)c1 | > 32

system: Escherichia coli; assay: Synergistic antibacterial activity against Escherichia coli CCUGT incubated for 18 to 24 hrs in presence of colistin by broth microdilution method; format: functional; settings: time 18-24 hrs

Row | Compound | MAC [µg/mL]
5 | COC(=O)c1cc(Nc2nc(-c3sc(NC(=O)c4ccccc4)nc3C(F)(F)F)cs2)cc(C(F)(F)F)c1 | >64

system: not listed separately; assay: Cytotoxicity against african green monkey Vero E6 cells assessed as reduction in cell viability by MTT assay; format: toxicity, cell-based; settings: chlorocebus sabaeus, Vero E6 cells (Vero C1008)
Method in brief: (§2)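 MTT viability on HeLa or VeroE6 cells, run in parallel with the antiviral assays. CC50 from variable-slope sigmoidal dose–response regression.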

Row | Compound | CC50 [µM]
6 | COC(=O)c1cc(Nc2nc(-c3sc(NC(=O)c4ccccc4)nc3C(F)(F)F)cs2)cc(C(F)(F)F)c1 | > 50

system: Klebsiella pneumoniae; assay: Synergistic antibacterial activity against Klebsiella pneumoniae ATCC 13833 incubated for 18 to 24 hrs in presence of colistin by broth microdilution method; format: functional; settings: time 18-24 hrs

Row | Compound | MAC [µg/mL]
7 | COC(=O)c1cc(Nc2nc(-c3sc(NC(=O)c4ccccc4)nc3C(F)(F)F)cs2)cc(C(F)(F)F)c1 | >64

system: not listed separately; assay: Cytotoxicity against human HeLa cells assessed as reduction in cell viability by MTT assay; format: toxicity, cell-based; settings: not given
Method in brief: as §2

Row | Compound | CC50 [µM]
8 | COC(=O)c1cc(Nc2nc(-c3sc(NC(=O)c4ccccc4)nc3C(F)(F)F)cs2)cc(C(F)(F)F)c1 | 22.9

system: Streptococcus pyogenes; assay: Antibacterial activity against Streptococcus pyogenes ATCC 12344 assessed as reduction in microbial growth measured after 18 hrs by CLSI based broth microdilution method; format: functional; settings: not given
Method in brief: as §1

Row | Compound | MIC [µg/mL]
9 | COC(=O)c1cc(Nc2nc(-c3sc(NC(=O)c4ccccc4)nc3C(F)(F)F)cs2)cc(C(F)(F)F)c1 | > 32

system: Acinetobacter baumannii; assay: Synergistic antibacterial activity against Acinetobacter baumannii ATCC 17978 incubated for 18 to 24 hrs in presence of colistin by broth microdilution method; format: functional; settings: time 18-24 hrs

Row | Compound | MAC [µg/mL]
10 | COC(=O)c1cc(Nc2nc(-c3sc(NC(=O)c4ccccc4)nc3C(F)(F)F)cs2)cc(C(F)(F)F)c1 | >64

system: rhinovirus A16; assay: microbe, parasite or virus in culture; settings: Rhinovirus A, HeLa, 48 h

Row | Compound | IC50 [µM]
11 | COC(=O)c1cc(Nc2nc(-c3sc(NC(=O)c4ccccc4)nc3C(F)(F)F)cs2)cc(C(F)(F)F)c1 | 2.44

system: Staphylococcus aureus; assay: Antibacterial activity against Staphylococcus aureus ATCC 25923 assessed as reduction in microbial growth measured after 18 hrs by CLSI based broth microdilution method; format: functional; settings: not given
Method in brief: as §1

Row | Compound | MIC [µg/mL]
12 | COC(=O)c1cc(Nc2nc(-c3sc(NC(=O)c4ccccc4)nc3C(F)(F)F)cs2)cc(C(F)(F)F)c1 | > 32

system: Pseudomonas aeruginosa; assay: Synergistic antibacterial activity against Pseudomonas aeruginosa ATCC 27853 incubated for 18 to 24 hrs in presence of colistin by broth microdilution method; format: functional; settings: time 18-24 hrs

Row | Compound | MAC [µg/mL]
13 | COC(=O)c1cc(Nc2nc(-c3sc(NC(=O)c4ccccc4)nc3C(F)(F)F)cs2)cc(C(F)(F)F)c1 | >64

system: enterovirus D68; assay: not given; settings: hela

Row | Compound | IC50
14 | COC(=O)c1cc(Nc2nc(-c3sc(NC(=O)c4ccccc4)nc3C(F)(F)F)cs2)cc(C(F)(F)F)c1 | Not Active
